The text below walks through data of ChEMBL document CHEMBL1938236, “Design and synthesis of small molecular dual inhibitor of falcipain-2 and dihydrofolate reductase as antimalarial agent” (Bioorg Med Chem Lett, 2012).

For test [1], the system named is Plasmodium falciparum. Description: Inhibition of Plasmodium falciparum DHFR assessed as oxidation of NADPH to NADP+ at 10 uM after 15 mins spectrophotometric assay.
Test [2] deals with Plasmodium falciparum. The experiment in a line: Inhibition of Plasmodium falciparum falcipain-2 using Z-Leu-Arg-AMC as substrate at 10 uM after 30 mins by spectrophotometric assay.
Test [3] is described as follows: Inhibition of Plasmodium falciparum DHFR assessed as oxidation of NADPH to NADP+ after 15 mins spectrophotometric assay. Summed up: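 Purified P. falciparum DHFR was preincubated 15 min on ice with graded compound concentrations in buffer containing NADPH, 50 mM TES pH 7.0, 1 mM EDTA, 75 mM 2-mercaptoethanol and 1 mg/mL BSA. DHF was then added to start the reaction, and NADPH oxidation was followed by absorbance at 340 nm. IC50 came from percent inhibition versus concentration plots, three independent experiments.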

The nature of test [4]: Inhibition of Plasmodium falciparum falcipain-2 using Z-Leu-Arg-AMC as substrate after 30 mins by spectrophotometric assay. Summed up: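 FP-2 (30 nM) was preincubated 30 min at room temperature with graded compound concentrations in 100 mM sodium acetate pH 5.5 with 10 mM DTT, DMSO ≤1%. Z-Leu-Arg-AMC in the same buffer was then added, and fluorescence (ex 355/em 460) was monitored for 30 min at room temperature. IC50 came from percent inhibition versus concentration plots, three independent experiments.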

Test [5] deals with Plasmodium berghei. Description: Antimalarial activity against Plasmodium berghei ANKA infected in Kunming mouse assessed as reduction of parasitemia at 9 mg/kg, ip for 4 days measured on day 5. To be noted: route intragastric, in the assay text read “ig for 4 days” for “ip for 4 days”. In kind it is functional. Also noted: scale not given: the % may be the effect or the level left. The gist of the method: (§1)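 Kunming mice (groups of 10, 20 2 g) infected ip with 0.2 mL of RBC (5 × 10⁶) from P. berghei ANKA-infected mice. The compound was given intragastrically starting 5 h post-infection, for 4 consecutive days, at 3, 9 or 18 mg kg⁻¹ d⁻¹ (4-day suppressive test). Parasitemia was counted as infected RBC per 1000 RBC on day 5, and reduction was calculated as 100 − 100 × (treated/control mean % parasitemia). Survivors were counted on day 10.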

The test system of test [6] is Plasmodium berghei. Description: Antimalarial activity against Plasmodium berghei ANKA infected in Kunming mouse assessed as reduction of parasitemia at 18 mg/kg, ip for 4 days measured on day 5. In kind it is functional. Also noted: scale not given: the % may be the effect or the level left. Particulars: route intragastric, in the assay text read “ig for 4 days” for “ip for 4 days”. Summed up:
as §1

Test [7] deals with Plasmodium berghei. The experiment in a line: Antimalarial activity against Plasmodium berghei ANKA infected in Kunming mouse assessed as mouse survival at 3 mg/kg, ip for 4 days measured on day 10. In kind it is functional, organism-based. More on the design: dose 3 mg/kg. Particulars: in the assay text read “ig for 4 days” for “ip for 4 days”. The gist of the method: as §1

Test [8] relates to Plasmodium berghei. The experiment in a line: Antimalarial activity against Plasmodium berghei ANKA infected in Kunming mouse assessed as mouse survival at 9 mg/kg, ip for 4 days measured on day 10. In kind it is functional, organism-based. More on the design: dose 9 mg/kg. To be noted: in the assay text read “ig for 4 days” for “ip for 4 days”. The gist of the method:
as §1

For test [9], the system named is Plasmodium berghei. Description: Antimalarial activity against Plasmodium berghei ANKA infected in Kunming mouse assessed as mouse survival at 18 mg/kg, ip for 4 days measured on day 10. In kind it is functional, organism-based. More on the design: dose 18 mg/kg. Particulars: in the assay text read “ig for 4 days” for “ip for 4 days”. Summed up:
as §1

Test [10] relates to Plasmodium falciparum. The experiment in a line: Ratio of N-(2,3-dihydrobenzo[b][1,4]dioxin-6-yl)-3-(4-(N-phenethylsulfamoyl)phenyl)propanamide IC50 to compound IC50 for Plasmodium falciparum falcipain-2.
Test [11] deals with Plasmodium falciparum. The experiment in a line: Ratio of N-(2,3-dihydrobenzo[b][1,4]dioxin-6-yl)-3-(4-(N-phenethylsulfamoyl)phenyl)propanamide IC50 to compound IC50 for Plasmodium falciparum DHFR.
Test [12] relates to Plasmodium berghei. Description: Antimalarial activity against Plasmodium berghei ANKA infected in Kunming mouse assessed as reduction of parasitemia at 3 mg/kg, ig for 4 days measured on day 5. Also noted: scale not given: the % may be the effect or the level left. To be noted: route intragastric.
The test system of test [13] is Plasmodium berghei. Description: Antimalarial activity against Plasmodium berghei ANKA infected in ig dosed Kunming mouse assessed as reduction of parasitemia administered for 4 days measured on day 5.
In test [14] the test system is Plasmodium berghei. Description: Antimalarial activity against Plasmodium berghei ANKA infected in Kunming mouse assessed as reduction of parasitemia at 10 mg/kg, ip for 4 days measured on day 5. More on the design: scale not given: the % may be the effect or the level left. In kind it is functional. Particulars: route intraperitoneal.
Test [15] has as its system Plasmodium berghei. Description: Antimalarial activity against Plasmodium berghei ANKA infected in Kunming mouse assessed as mouse survival at 10 mg/kg, ig for 4 days measured on day 10.

In general, inhibition refers to how much of the control response was suppressed. One may read the IC50 as the concentration that gives 50% inhibition.

Active and inactive are the calls of the source. The calls are words filed in the database; no cut-off is given here. Some results are limits rather than exact numbers.

In the case of `O=C(CCc1ccc(S(=O)(=O)NCc2ccccc2)cc1)Nc1ccc2c(c1)OCCO2`, the inhibition in the test with Plasmodium falciparum [1] is 15.6%; with Plasmodium falciparum [2], below 5%.

With `CCc1nc(N)nc(N)c1-c1ccc(Cl)cc1` [PYRIMETHAMINE], the inhibition with Plasmodium falciparum [1] is 98.9%. Besides, in test [3], the concentration for half-maximal inhibition (IC50) came out at 0.02 µM.

In the case of `COc1ccc(NC(=O)CCc2ccc(S(=O)(=O)NCCc3ccccc3)cc2)cc1OC`, the inhibition in the test on Plasmodium falciparum [1] was 51.2%; in the test with Plasmodium falciparum [2], 15%. In addition, the concentration for half-maximal inhibition (IC50) in test [3] turned out to be 9.4 µM.

As to `O=C(Nc1ccc2c(c1)OCCO2)c1ccc(S(=O)(=O)NCCc2ccccc2)cc1`, the inhibition with Plasmodium falciparum [1] is 11.8%; in the test on Plasmodium falciparum [2], below 5%.

In the case of `CCc1nnc(NC(=O)CCc2ccc(S(=O)(=O)Nc3ccc(F)c(Cl)c3)cc2)s1`, the inhibition came to 70.6% in the test with Plasmodium falciparum [1] and 45.1% in the test on Plasmodium falciparum [2]. The 50% inhibitory concentration (IC50) in test [4] was found to be 9.8 µM; in test [3] it was 1.8 µM.

For the compound `O=C(Cc1ccc(S(=O)(=O)NCCc2ccccc2)cc1)Nc1ccc2c(c1)OCCO2`, the values for the inhibition in the test with Plasmodium falciparum [1] and with Plasmodium falciparum [2] were 68% and below 5%, respectively. The IC50 in test [3] was found to be 5 µM.

As to `O=C(CCc1ccc(S(=O)(=O)Nc2ccc(F)c(Cl)c2)cc1)Nc1ccc2c(c1)OCCO2`, the inhibition turned out to be 46.5% in the test with Plasmodium falciparum [1] and 32.7% in the test with Plasmodium falciparum [2]. For the same compound, the concentration for half-maximal inhibition (IC50) came out at 13.2 µM in [4] and 16.8 µM in test [3].

In turn, `CC(C)C[C@H](NC(=O)[C@H]1O[C@@H]1C(=O)O)C(=O)NCCCCN=C(N)N` [E-64] showed an inhibition with Plasmodium falciparum [2] of 97.4%. In test [4], the midpoint of inhibition, the IC50, lay at 0.017 µM.

Regarding `COc1ccc(NC(=O)CCc2ccc(S(=O)(=O)NCCc3ccccc3)cc2)cc1O`, the inhibition turned out to be 46.1% in the test with Plasmodium falciparum [1] and 13.6% in the test on Plasmodium falciparum [2]. Moreover, in test [3], the IC50 was determined as 12.6 µM.

Take `O=C(CCc1ccc(S(=O)(=O)NCCc2ccccc2)cc1)NCc1ccccn1`: the values for the inhibition in the test with Plasmodium falciparum [1] and in the test on Plasmodium falciparum [2] were 17.9% and 10.7%, respectively.

With `CCc1nnc(NC(=O)CCc2ccc(S(=O)(=O)Nc3ccc(F)cc3)cc2)s1`, the inhibition with Plasmodium falciparum [1] was 67.5%; in the test with Plasmodium falciparum [2], 72.9%. The IC50 in [4] stood at 7 µM; in test [3] it was 6.3 µM. For the same compound, the Activity is 53.6% with Plasmodium berghei [5], 75.6% in the test on Plasmodium berghei [6], 44.6% in the test on Plasmodium berghei [12] and “Dose dependent effect” in the test with Plasmodium berghei [13]. Moreover, the result with Plasmodium berghei [7], with Plasmodium berghei [8] and with Plasmodium berghei [9] was Active. Further, the Ratio IC50 came to 8 in the test with Plasmodium falciparum [10] and 6 in the test on Plasmodium falciparum [11].

For the compound `O=C(CCc1ccc(S(=O)(=O)NCCc2ccccc2)cc1)Nc1nc2ccccc2s1`, the values for the inhibition in the test on Plasmodium falciparum [1] and in the test with Plasmodium falciparum [2] were 37.9% and 41.5%, respectively. The half-inhibitory concentration (IC50) was 8.9 µM in [4] and 15.1 µM in test [3].

Take `CCN(CC)CCCC(C)Nc1ccnc2cc(Cl)ccc12.O=P(O)(O)O.O=P(O)(O)O` (centres undefined) [CHLOROQUINE PHOSPHATE]: the Activity with Plasmodium berghei [14] is 100%. Besides, the result in the test on Plasmodium berghei [15] was Active.

`COc1cccc(NS(=O)(=O)c2ccc(CCC(=O)Nc3ccc4c(c3)OCCO4)cc2)c1`: the inhibition in the test on Plasmodium falciparum [1] is 9.3%; in the test with Plasmodium falciparum [2] it was 17.9%.

In the case of `CCc1nnc(NC(=O)CCc2ccc(S(=O)(=O)NCCc3ccccc3)cc2)s1`, the inhibition in the test on Plasmodium falciparum [1] turned out to be 31.6%; with Plasmodium falciparum [2], 46.5%. The IC50 in [4] is 8.1 µM; in [3], 19.8 µM.

For the compound `COc1ccc(NS(=O)(=O)c2ccc(CCC(=O)Nc3ccc4c(c3)OCCO4)cc2)cc1OC`, the inhibition with Plasmodium falciparum [1] came out at 23.2%; with Plasmodium falciparum [2] it was 6.3%.

Take `O=C(CCc1ccc(S(=O)(=O)NCCc2ccccc2)cc1)NCc1cccs1`: the inhibition in the test on Plasmodium falciparum [1] is 10.8%; in the test on Plasmodium falciparum [2], 15.2%.

`O=C(CCc1ccc(S(=O)(=O)NCCc2ccccc2)cc1)Nc1ccc2c(c1)OCCO2`: the inhibition in the test with Plasmodium falciparum [1] was determined as 26.5%; in the test with Plasmodium falciparum [2], 23%. For the same compound, the half-maximal inhibitory concentration (IC50) was found to be 54.2 µM in test [4] and 35.5 µM in test [3].

For the compound `O=C(CCc1ccc(S(=O)(=O)NCCc2ccccc2)cc1)Nc1nc(-c2ccccc2)cs1`, the results for the inhibition in the test with Plasmodium falciparum [1] and with Plasmodium falciparum [2] were 34.8% and 94.5%, respectively. Further, the IC50 is 2.7 µM in [4] and 14.6 µM in test [3].
